Measured values published in ChEMBL document CHEMBL4765248, “Design, synthesis, biological evaluation and molecular docking study of novel thieno[3,2-d]pyrimidine derivatives as potent FAK inhibitors” (Eur J Med Chem, 2020).

Columns and labels:
[1] = tested on: A549; test: Antiproliferative activity against human A549 cells assessed as reduction in cell viability at 0.1 to 2.5 uM by MTT assay; assay type: functional, cell-based; conditions: dose 0.1-2.5 µM, time 24-72 hrs, TDE = time-dependent effect
[2] = tested on: MDA-MB-231; test: Induction of cell cycle arrest in human MDA-MB-231 cells assessed as accumulation of cells at S phase at 0.1 uM measured after 48 hrs by PI staining based flow cytometry method (reference value: 39.17%); assay type: functional
[3] = target: Mast/stem cell growth factor receptor Kit (Homo sapiens) (UniProt P10721); test: Inhibition of His-tagged human KIT cytoplasmic domain expressed in baculovirus expression system at 1 uM by Selectscreen kinase assay
How it was run: (§1)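 Single-point screen at 1 μM final against a panel of 25 kinases using a commercial profiling service; mean of three independent experiments each run in triplicate.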

[4] = target: Serine/threonine-protein kinase PAK 1 (Homo sapiens) (UniProt Q13153); test: Inhibition of GST-tagged full length human PAK1 expressed in baculovirus expression system at 1 uM by Selectscreen kinase assay; how it was run: as §1
[5] = tested on: MDA-MB-231; test: Induction of cell cycle arrest in human MDA-MB-231 cells assessed as accumulation of cells at G2/M phase at 0.2 uM measured after 48 hrs by PI staining based flow cytometry method (reference value: 17.40%); assay type: functional
[6] = tested on: MDA-MB-231; test: Induction of apoptosis in human MDA-MB-231 cells incubated for 48 hrs by Annexin V-FITC/PI staining based flow cytometric analysis; assay type: functional, cell-based; conditions: dose 0.1-0.4 µM
[7] = tested on: MDA-MB-231; test: Antiproliferative activity against human MDA-MB-231 cells assessed as cell viability at 2.5 uM measured after 24 hrs by MTT assay (reference value: 100%); assay type: functional; conditions: read-out: Activity
[8] = target: Inhibitor of nuclear factor kappa-B kinase subunit epsilon (Homo sapiens) (UniProt Q14164); test: Inhibition of GST-tagged full length human IKK epsilon expressed in baculovirus expression system at 1 uM by Selectscreen kinase assay; how it was run: as §1
[9] = tested on: MDA-MB-231; test: Induction of apoptosis in human MDA-MB-231 cells assessed as early apoptotic cells at 0.4 uM incubated for 48 hrs by Annexin V-FITC/PI staining based flow cytometric analysis (reference value: 1.58%); assay type: functional
[10] = target: Rho-associated protein kinase 1 (Homo sapiens) (UniProt Q13464); test: Inhibition of GST-tagged recombinant human ROCK1 catalytic domain (1-535) expressed in baculovirus expression system at 1 uM by Selectscreen kinase assay; how it was run: as §1
[11] = tested on: A549; test: Antiproliferative activity against human A549 cells assessed as cell viability at 0.5 uM measured after 48 hrs by MTT assay (reference value: 100%); assay type: functional; conditions: read-out: Activity
[12] = tested on: MDA-MB-231; test: Antiproliferative activity against human MDA-MB-231 cells assessed as reduction in cell viability measured after 24 to 72 hrs by MTT assay; assay type: functional, cell-based; conditions: dose 0.1-2.5 µM, time 24-72 hrs
[13] = tested on: MDA-MB-231; test: Induction of apoptosis in human MDA-MB-231 cells assessed as viable cells at 0.2 uM incubated for 48 hrs by Annexin V-FITC/PI staining based flow cytometric analysis (reference value: 95.84%); assay type: functional; conditions: read-out: Activity
[14] = target: Protein kinase C theta type (Homo sapiens) (UniProt Q04759); test: Inhibition of His-tagged full length human PKC theta expressed in baculovirus expression system at 1 uM by Selectscreen kinase assay; how it was run: as §1
[15] = target: T1, Focal adhesion kinase 1 (Homo sapiens, UniProt Q05397); test: Inhibition of GST-tagged full length human FAK expressed in baculovirus expression system at 1 uM by Selectscreen kinase assay; how it was run: as §1
[16] = tested on: A549; test: Antiproliferative activity against human A549 cells assessed as cell viability at 2.5 uM measured after 72 hrs by MTT assay (reference value: 100%); assay type: functional; conditions: read-out: Activity
[17] = target: Homeodomain-interacting protein kinase 3 (Homo sapiens) (UniProt Q9H422); test: Inhibition of His-tagged human HIPK3 catalytic domain expressed in baculovirus expression system at 1 uM by Selectscreen kinase assay; how it was run: as §1
[18] = Intrinsic clearance in rat liver at 1 uM measured after 60 mins in presence of NADPH by LC-MS/MS analysis; assay type: ADME; conditions: 1 h
How it was run: (§2)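 Rat liver microsomes (0.5 mg/mL) were incubated at 37 °C with 1 μM compound in 100 mM potassium phosphate, pH 7.4, with 10 mM MgCl2. Reaction was started with prewarmed NADPH cofactor and sampled at 0, 5, 10, 20, 30 and 60 min. Protein was precipitated with cold acetonitrile and supernatants analysed by LC-MS/MS to give half-life, 1 h remaining and intrinsic clearance.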

[19] = tested on: MDA-MB-231; test: Antiproliferative activity against human MDA-MB-231 cells assessed as cell viability at 0.1 uM measured after 48 hrs by MTT assay (reference value: 100%); assay type: functional; conditions: read-out: Activity
[20] = target: Serine/threonine-protein kinase Chk1 (Homo sapiens) (UniProt O14757); test: Inhibition of His-tagged full length human CHK1 expressed in baculovirus expression system at 1 uM by Selectscreen kinase assay; how it was run: as §1
[21] = tested on: MDA-MB-231; test: Induction of cell cycle arrest in human MDA-MB-231 cells assessed as accumulation of cells at S phase at 0.4 uM measured after 48 hrs by PI staining based flow cytometry method (reference value: 39.17%); assay type: functional
[22] = tested on: U-87 MG; test: Antiproliferative activity against human U-87MG cells assessed as inhibition of cell growth measured after 72 hrs by MTT assay; assay type: functional, cell-based, U-87MG ATCC
How it was run: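 Cells were seeded at 4000–5000/well and held 24 h at 37 °C in 5% CO2. Compounds were added at the indicated final concentrations and incubated 72 h. MTT was added (5 mg/mL in PBS, stated as final) for 4 h at 37 °C. Formazan was dissolved in DMSO and absorbance read at 490 nm. The 50% growth-inhibitory concentration is the mean of three independent experiments ± SE.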

[23] = tested on: A549; test: Antiproliferative activity against human A549 cells assessed as cell viability at 0.1 uM measured after 24 hrs by MTT assay (reference value: 100%); assay type: functional; conditions: read-out: Activity
[24] = target: T1, Focal adhesion kinase 1; test: Inhibition of N-terminal GST-fused human truncated FAK (376 to 1052 residues) expressed in baculovirus expression system using tyrosine kinase peptide as substrate measured after 50 mins in presence of ATP by homogenous time resolved flourescence assay
Target sequence in this assay (Q05397 whole entry): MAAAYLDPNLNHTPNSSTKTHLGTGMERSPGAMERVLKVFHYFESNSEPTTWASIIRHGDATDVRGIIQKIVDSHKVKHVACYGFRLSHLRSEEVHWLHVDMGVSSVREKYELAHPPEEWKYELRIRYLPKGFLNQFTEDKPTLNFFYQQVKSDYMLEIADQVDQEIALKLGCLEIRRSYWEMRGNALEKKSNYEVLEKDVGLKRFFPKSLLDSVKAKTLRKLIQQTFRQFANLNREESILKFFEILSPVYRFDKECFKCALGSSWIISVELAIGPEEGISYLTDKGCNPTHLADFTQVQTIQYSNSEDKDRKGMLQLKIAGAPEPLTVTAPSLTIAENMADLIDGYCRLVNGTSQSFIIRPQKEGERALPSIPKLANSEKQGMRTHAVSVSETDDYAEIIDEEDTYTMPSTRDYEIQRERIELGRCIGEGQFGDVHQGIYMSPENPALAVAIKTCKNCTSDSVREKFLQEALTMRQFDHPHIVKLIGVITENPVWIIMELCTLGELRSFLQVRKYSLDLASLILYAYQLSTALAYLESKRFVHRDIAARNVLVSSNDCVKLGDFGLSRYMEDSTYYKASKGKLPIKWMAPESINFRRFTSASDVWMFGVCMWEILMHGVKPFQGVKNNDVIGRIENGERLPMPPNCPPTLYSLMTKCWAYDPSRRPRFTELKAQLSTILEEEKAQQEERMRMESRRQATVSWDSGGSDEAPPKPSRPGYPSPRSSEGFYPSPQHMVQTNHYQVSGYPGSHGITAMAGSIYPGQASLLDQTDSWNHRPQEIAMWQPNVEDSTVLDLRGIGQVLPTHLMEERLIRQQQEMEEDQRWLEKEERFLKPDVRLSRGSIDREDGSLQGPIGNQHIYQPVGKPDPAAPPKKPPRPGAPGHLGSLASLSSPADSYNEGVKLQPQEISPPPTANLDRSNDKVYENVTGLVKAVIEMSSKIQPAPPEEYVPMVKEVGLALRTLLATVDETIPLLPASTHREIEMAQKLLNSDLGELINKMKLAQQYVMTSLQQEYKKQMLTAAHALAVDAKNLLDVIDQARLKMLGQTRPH

[25] = tested on: MDA-MB-231; test: Induction of apoptosis in human MDA-MB-231 cells assessed as early apoptotic cells at 0.2 uM incubated for 48 hrs by Annexin V-FITC/PI staining based flow cytometric analysis (reference value: 1.58%); assay type: functional
[26] = tested on: MDA-MB-231; test: Inhibition of cell migration in human MDA-MB-231 cells at 0.15 to 0.6 uM by wound healing assay; assay type: functional, cell-based; conditions: dose 0.15-0.6 µM, time 24-48 hrs, TDE = time-dependent effect
How it was run: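 MDA-MB-231 cells (2×10^6/well) were grown to confluence and the monolayer was scratched with a pipette tip. Cells were washed with PBS, kept in serum-free medium and treated with DMSO or compound at 0.15, 0.3 or 0.6 μM for 48 h. Wound closure was photographed by inverted microscope at 24 and 48 h.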

[27] = Intrinsic clearance in rat liver microsomes at 1 uM measured after 60 mins in presence of NADPH by LC-MS/MS analysis; assay type: ADME, Microsome; conditions: read-out: CLH; how it was run: as §2
[28] = Metabolic stability in rat liver microsomes assessed as parent compound remaining at 1 uM measured after 60 mins in presence of NADPH by LC-MS/MS analysis; assay type: ADME, Microsome; conditions: read-out: Stabilty; how it was run: as §2

Sequence of Inhibitor of nuclear factor kappa-B kinase subunit epsilon (Homo sapiens) (Q14164 whole entry): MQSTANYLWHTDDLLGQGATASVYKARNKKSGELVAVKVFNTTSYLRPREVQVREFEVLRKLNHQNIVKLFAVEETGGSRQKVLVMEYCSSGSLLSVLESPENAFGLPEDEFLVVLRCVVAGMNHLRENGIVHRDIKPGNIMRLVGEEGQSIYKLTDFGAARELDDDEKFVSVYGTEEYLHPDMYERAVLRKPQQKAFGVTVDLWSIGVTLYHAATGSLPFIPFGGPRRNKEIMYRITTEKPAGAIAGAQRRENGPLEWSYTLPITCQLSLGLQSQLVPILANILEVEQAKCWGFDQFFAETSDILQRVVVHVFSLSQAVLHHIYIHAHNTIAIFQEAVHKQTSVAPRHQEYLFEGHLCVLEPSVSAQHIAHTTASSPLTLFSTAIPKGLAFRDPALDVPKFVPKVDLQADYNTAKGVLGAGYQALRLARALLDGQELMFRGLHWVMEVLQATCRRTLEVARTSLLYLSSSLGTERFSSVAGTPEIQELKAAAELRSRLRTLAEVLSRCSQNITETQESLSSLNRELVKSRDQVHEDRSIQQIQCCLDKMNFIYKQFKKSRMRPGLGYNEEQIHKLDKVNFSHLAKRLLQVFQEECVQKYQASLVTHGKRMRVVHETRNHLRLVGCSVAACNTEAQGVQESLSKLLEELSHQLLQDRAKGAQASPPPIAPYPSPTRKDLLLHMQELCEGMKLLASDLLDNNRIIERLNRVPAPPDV
Sequence of Protein kinase C theta type (Homo sapiens) (Q04759 whole entry, looked up): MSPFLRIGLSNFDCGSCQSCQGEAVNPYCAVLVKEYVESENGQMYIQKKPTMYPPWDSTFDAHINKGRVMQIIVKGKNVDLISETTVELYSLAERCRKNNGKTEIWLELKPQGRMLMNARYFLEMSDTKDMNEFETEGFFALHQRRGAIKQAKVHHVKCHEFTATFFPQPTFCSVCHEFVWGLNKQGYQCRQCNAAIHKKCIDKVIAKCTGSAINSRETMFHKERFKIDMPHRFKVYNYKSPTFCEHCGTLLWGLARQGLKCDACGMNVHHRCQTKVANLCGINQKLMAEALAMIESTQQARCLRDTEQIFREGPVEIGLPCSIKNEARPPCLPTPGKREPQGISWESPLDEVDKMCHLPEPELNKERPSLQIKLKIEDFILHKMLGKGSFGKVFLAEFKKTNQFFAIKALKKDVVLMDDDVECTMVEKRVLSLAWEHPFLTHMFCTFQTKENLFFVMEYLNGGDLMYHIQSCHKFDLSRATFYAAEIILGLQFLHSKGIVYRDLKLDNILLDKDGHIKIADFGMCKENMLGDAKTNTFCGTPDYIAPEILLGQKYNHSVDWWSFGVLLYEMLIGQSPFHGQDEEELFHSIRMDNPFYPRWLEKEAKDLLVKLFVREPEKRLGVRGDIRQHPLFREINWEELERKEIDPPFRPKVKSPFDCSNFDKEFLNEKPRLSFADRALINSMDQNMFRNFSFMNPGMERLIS
Sequence of Homeodomain-interacting protein kinase 3 (Homo sapiens) (Q9H422 whole entry, looked up, the tested form may be a part): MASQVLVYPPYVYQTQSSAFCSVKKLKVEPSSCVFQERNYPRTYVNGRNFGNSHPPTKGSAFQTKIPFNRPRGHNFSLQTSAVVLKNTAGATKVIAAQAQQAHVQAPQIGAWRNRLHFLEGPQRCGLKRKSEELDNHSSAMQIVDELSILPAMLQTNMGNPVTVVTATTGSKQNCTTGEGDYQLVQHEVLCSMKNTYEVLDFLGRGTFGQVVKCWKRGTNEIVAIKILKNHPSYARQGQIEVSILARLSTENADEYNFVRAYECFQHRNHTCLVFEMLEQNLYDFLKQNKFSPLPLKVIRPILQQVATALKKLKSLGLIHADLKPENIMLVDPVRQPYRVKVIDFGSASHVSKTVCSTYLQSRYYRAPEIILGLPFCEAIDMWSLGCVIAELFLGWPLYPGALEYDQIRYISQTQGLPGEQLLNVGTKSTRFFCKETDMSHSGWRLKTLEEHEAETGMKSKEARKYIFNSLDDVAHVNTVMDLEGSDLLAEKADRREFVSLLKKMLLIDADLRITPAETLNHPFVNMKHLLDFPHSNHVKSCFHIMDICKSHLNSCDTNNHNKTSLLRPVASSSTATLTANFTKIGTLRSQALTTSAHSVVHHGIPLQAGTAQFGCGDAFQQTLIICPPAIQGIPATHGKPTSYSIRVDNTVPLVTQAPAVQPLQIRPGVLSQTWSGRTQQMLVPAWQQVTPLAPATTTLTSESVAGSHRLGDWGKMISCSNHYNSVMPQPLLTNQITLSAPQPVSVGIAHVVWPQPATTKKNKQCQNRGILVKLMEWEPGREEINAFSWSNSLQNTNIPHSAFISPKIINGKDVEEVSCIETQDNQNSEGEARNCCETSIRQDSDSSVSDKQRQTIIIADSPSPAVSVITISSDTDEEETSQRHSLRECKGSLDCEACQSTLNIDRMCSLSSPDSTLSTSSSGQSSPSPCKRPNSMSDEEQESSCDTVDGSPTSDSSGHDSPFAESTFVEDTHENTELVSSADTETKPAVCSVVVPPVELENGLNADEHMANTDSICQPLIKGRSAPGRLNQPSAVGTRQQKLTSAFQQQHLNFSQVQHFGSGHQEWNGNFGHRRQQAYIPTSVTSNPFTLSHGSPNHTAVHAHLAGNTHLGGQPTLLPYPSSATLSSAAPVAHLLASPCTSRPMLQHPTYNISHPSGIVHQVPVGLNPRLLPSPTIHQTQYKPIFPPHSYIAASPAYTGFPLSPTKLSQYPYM
Sequence of Serine/threonine-protein kinase Chk1 (Homo sapiens) (O14757 whole entry): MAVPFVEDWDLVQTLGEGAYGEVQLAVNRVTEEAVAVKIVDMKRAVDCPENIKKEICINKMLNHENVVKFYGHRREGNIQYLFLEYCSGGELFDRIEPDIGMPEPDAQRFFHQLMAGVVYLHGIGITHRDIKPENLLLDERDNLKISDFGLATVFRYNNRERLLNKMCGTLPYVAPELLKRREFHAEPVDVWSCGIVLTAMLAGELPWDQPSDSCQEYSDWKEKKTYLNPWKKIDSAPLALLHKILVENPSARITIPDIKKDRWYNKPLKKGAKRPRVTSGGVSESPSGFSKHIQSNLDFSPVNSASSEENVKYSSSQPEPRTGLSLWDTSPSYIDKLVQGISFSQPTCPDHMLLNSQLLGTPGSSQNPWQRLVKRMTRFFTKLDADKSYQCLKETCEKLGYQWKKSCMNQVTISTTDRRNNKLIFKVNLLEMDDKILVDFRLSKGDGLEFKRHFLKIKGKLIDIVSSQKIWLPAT
Sequence of Serine/threonine-protein kinase PAK 1 (Homo sapiens) (Q13153 whole entry): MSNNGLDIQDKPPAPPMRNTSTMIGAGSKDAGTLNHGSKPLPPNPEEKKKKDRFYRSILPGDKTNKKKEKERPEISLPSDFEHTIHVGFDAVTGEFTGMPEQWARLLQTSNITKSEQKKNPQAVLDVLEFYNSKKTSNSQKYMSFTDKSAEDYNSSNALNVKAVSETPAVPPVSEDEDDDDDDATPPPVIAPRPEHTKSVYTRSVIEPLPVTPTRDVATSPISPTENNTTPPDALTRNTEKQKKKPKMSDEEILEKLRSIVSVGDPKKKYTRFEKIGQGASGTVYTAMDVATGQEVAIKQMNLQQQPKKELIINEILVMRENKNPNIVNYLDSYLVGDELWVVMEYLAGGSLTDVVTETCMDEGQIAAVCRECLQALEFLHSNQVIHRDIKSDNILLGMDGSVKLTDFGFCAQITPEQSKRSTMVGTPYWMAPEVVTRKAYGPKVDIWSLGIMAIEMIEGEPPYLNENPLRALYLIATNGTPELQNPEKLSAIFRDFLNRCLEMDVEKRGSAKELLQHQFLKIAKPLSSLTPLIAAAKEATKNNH

COc1ccccc1-c1csc2cnc(Nc3ccc(C(=O)NC4CCNCC4)c(F)c3)nc12
Activity [1]: Tde | Activity [2]: 41.96% | inhibition [3]: 41% | inhibition [4]: 67% | Activity [5]: 9.49% | Activity [6]: Dose-dependent effect | viability at 2.5 µM [7]: 52.2% | inhibition [8]: 66% | Activity [9]: 15.61% | inhibition [10]: 33% | viability at 0.5 µM [11]: 47.4% | Activity [12]: Dose-dependent effect | viability at 0.2 µM [13]: 75% | inhibition [14]: 48% | inhibition [15]: 100% | viability at 2.5 µM [16]: 18.8% | inhibition [17]: 72% | CLH [18]: 18.6 µL/min/mg | viability at 0.1 µM [19]: 74.1% | inhibition [20]: 38% | Activity [21]: 40.18% | IC50 [22]: 160 nM | viability at 0.1 µM [23]: 96.4% | IC50 [24]: 28.2 nM | Activity [25]: 9.78% | inhibition [26]: Tde | microsomal CLint at 1 µM [27]: 10.4 µL/min/mg | remaining at 1 h, 1 µM [28]: 72.4%
